In data set [1] the test system is Mus musculus. Briefly: Dose normalized AUC (0 to 24 hrs) in C57BL/6 mouse at 26.1 mg/kg administered as single dose via oral gavage by LC-MS/MS analysis. The format is ADME, organism-based. As to conditions: in vivo.
Data set [2] deals with Mus musculus. Briefly: Dose normalized AUC (0 to 24 hrs) in CD-1 mouse at 30 mg/kg administered via oral gavage by LC-MS/MS analysis. The format is ADME, organism-based. The settings on record: in vivo.
The nature of data set [3]: AUC (0 to 24 hrs) in C57BL/6 mouse at 30 mg/kg administered as single dose via oral gavage by LC-MS/MS analysis. The format is ADME, organism-based. On the set-up: time < 24 hr, dose 30 mg/kg, route oral. The settings on record: in vivo.
The target of data set [4] is Leucine--tRNA ligase, cytoplasmic (Homo sapiens, UniProt Q9P2J5). Briefly: Inhibition of human N-terminal 6His-tagged cytoplasmic LeuRS expressed in Escherichia coli BL21(DE3) assessed as […] after 20 mins by liquid scintillation counting analysis.
Leucine--tRNA ligase, cytoplasmic, sequence (Q9P2J5 whole entry): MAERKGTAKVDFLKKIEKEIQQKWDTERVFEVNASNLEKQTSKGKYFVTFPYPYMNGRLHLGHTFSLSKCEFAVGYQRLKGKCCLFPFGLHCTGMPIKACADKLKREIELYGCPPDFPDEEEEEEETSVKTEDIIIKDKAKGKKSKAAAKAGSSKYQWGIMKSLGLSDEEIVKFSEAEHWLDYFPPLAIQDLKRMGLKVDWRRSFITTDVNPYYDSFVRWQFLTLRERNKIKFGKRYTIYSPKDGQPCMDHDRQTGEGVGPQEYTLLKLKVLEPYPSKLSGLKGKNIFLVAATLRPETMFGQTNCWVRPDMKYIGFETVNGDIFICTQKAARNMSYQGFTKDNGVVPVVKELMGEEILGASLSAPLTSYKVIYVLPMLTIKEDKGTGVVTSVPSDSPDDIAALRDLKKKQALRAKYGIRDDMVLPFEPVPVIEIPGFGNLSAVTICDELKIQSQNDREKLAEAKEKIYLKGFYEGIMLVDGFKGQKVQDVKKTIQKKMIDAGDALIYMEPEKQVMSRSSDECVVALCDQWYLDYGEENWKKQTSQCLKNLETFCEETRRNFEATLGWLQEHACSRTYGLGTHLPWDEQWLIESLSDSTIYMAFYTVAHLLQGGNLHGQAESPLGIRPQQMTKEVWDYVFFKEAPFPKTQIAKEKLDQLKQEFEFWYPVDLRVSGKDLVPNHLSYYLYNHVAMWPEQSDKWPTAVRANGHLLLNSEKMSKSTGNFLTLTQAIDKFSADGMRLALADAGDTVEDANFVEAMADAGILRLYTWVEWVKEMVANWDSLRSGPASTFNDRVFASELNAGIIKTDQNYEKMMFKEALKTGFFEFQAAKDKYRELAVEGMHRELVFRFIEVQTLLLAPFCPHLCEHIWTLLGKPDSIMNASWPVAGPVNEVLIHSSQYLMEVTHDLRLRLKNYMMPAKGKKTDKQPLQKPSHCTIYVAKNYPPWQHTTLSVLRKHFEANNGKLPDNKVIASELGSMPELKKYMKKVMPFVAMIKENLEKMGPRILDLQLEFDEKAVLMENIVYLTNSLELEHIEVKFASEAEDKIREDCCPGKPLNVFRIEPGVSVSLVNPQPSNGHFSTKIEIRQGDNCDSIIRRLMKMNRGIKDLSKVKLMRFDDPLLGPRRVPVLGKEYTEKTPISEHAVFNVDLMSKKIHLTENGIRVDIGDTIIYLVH
Data set [5] concerns Mycobacterium tuberculosis. Put plainly: Antimicrobial activity against Mycobacterium tuberculosis H37Rv infected in C57BL/6J mouse assessed as log reduction in bacterial load in lungs administered qd for 8 consecutive weeks starting from 6 weeks post infection measured 24 hrs post last dose. It is filed as functional. The essentials: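 C57BL/6J mice infected intratracheally with ~10² CFU M. tuberculosis H37Rv. Dosed QD, 7 days/week, for 8 weeks starting 6 weeks post-infection; killed ≥24 h after last dose. Lung homogenates plated on 7H11/10% OADC for 21 days at 37 °C. n = 3 per dose group, 7 for controls; mean (SD); ANOVA with Dunnett's test versus 14-week untreated.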

In the case of `CCOc1ccc(Br)c2c1B(O)O[C@@H]2CN`, the AUC/dose was found to be 2.98 µg·h/mL with Mus musculus [1] and 1.92 µg·h/mL with Mus musculus [2].
As usually defined, the AUC(0-t) is exposure summed from dosing to a finite time, without extrapolation to infinity. Read a high AUC(0-t) as high exposure. A word on the IC50: it is the concentration that inhibits the measured activity by half. Consider `Cl.NC[C@H]1OB(O)c2c(OCCO)ccc(Cl)c21`, for which the AUC(0-t) at 24 h in data set [3] amounted to 88200 ng·h/mL. In addition, the IC50 in data set [4] is 132 µM. Moreover, the Activity entry in data set [5] is “Dose-dependent effect”.

For the origin of these results see ChEMBL document CHEMBL4017537, “Discovery of a Potent and Specific M. tuberculosis Leucyl-tRNA Synthetase Inhibitor: (S)-3-(Aminomethyl)-4-chloro-7-(2-hydroxyethoxy)benzo[c][1,2]oxaborol-1(3H)-ol (GSK656)” (J Med Chem, 2017).
